# High-throughput results (PubChem)
# A selection: hits, their analogues and other compounds. The true share with any hit is near 2.2%.
# SUMO HTRF inh – inhibitors of in vitro SUMOylation cascade, primary screen, biochemical, HTRF, uHTS. SUMO-conjugating enzyme UBC9 (Homo sapiens), P63279. HTRF SUMOylation assay, SAE1/SAE2 + UBC9. inhibition, % at 35 µM. actives 0.36% (n = 290,000). AID 2006, 2009; in the data active means inhibition above about 50%, passing the limit was not always enough; inconclusive means no clear call, values can overlap the other calls
# Apaf-1 inh – inhibitors of human Apaf-1 apoptosome, primary screen, biochemical, DEVD-Rh110 fluorescence, uHTS; Apoptotic protease-activating factor 1 (Homo sapiens), O14727; reconstituted apoptosome caspase-3 activity; inhibition, % at 20 µM; actives 0.71% (n = 330,000); active means inhibition of at least 40% at 20 µM;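 further: plate controls were DMSO wells for no effect and DEVD-CHO caspase inhibitor wells for full effect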
#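 Assay system – apoptosome proteins · Medium – Hepes buffer, pH 7.5 · Also added – cytochrome c with DEVD-Rh110 · Timing – 30 min compound preincubation, 50 min activation, room temperature · Detection – Rh110 fluorescence, excitation 480 nm, emission 540 nm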
# PAD4 inh – human PAD4 inhibitors, primary screen, biochemical, fluorescence polarization, 1536-well format | recombinant PAD4, RCA probe fluorescence polarization | inhibition, % at 6.36 µM | actives 0.41% (n = 330,000) | AID 485272, 2010;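 active means percent inhibition above a cutoff equal to the mean of all tested compounds plus 3 SD, cut at about 15% in these data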;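 further: 0% = PAD4 with RCA probe and DMSO and 100% = probe without PAD4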
# GSTO1 inh – inhibitors of recombinant GSTO1, primary screen, counter-screen for RBBP9 inhibitor project, biochemical, fluorescence polarization. Glutathione S-transferase omega-1 (Homo sapiens), P78417. activity-based probe fluorescence polarization. inhibition, % at 5.96 µM. actives 1.1% (n = 300,000). AID 1974, 2009;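 active means inhibition above the campaign mean inhibition plus 3 SD, cut at about 35% in these data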;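 further: 0% = GSTO1-1 with DMSO and 100% = wells lacking GSTO1-1 enzyme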
# UBC13 polyUb – UBC13 polyubiquitin chain formation inhibitors, primary screen, biochemical, TR-FRET, uHTS; Ubiquitin-conjugating enzyme E2 N (Homo sapiens), P61088; inhibition, % at 20 µM; actives 0.47% (n = 330,000); in the data active means inhibition above about 45%, passing the limit was not always enough; inconclusive means no clear call, values can overlap the other calls
# Rin1 Abl inh – inhibitors of Rin1-Abl protein binding, primary screen, biochemical, TR-FRET | Tyrosine-protein kinase ABL1 (Homo sapiens) + Ras and Rab interactor 1 (Homo sapiens), … | inhibition, % at 7.35 µM | actives 0.4% (n = 360,000) | AID 588664, 2011; in the data active means inhibition above about 5%, passing the limit was not always enough
# Apaf-1 inh conf2 – Apaf-1 inhibitors, single-dose retest, confirmation, biochemical, fluorescence, DEVD-Rh110, 20 µM | actives 25% (n = 1,800) | AID 504614, 2011 | reconstituted apoptosome, caspase-3 DEVD-Rh110 fluorescence | shares compounds with Apaf-1 inh | inhibition, % at 20 µM;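 active means mean inhibition of at least 40% at 20 µM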;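 further: plate controls were DMSO wells for no effect and DEVD-CHO caspase inhibitor control wells for full effect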
# Rh110 interf inh – Rh110 fluorescence interference by putative Apaf-1 inhibitors, confirmation, artefact control for Apaf-1 inhibitor project, biochemical, 20 µM; shares compounds with Apaf-1 inh; quenched caspase reaction; activation (fluorescence interference), % at 20 µM; 1,800 tested, under 10 active;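 active means signal rise of 40% or more at 20 µM, treated as a fluorescence artifact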
# Fluor interf inh – fluorescence interference of Apaf-1 inhibitor hits, dose response, artefact control for Apaf-1 inhibitor project; fluorescence interference counterscreen, Apaf-1 assay format; 460 tested, under 10 active; AID 588538, 2011; IC50, µM; shares compounds with Apaf-1 inh; call rule not given here
# * = called active by the depositor; ? = inconclusive; / = no result given.
SMILES,SUMO HTRF inh,Apaf-1 inh,PAD4 inh,GSTO1 inh,UBC13 polyUb,Rin1 Abl inh,Apaf-1 inh conf2,Rh110 interf inh,others
O=C1c2cc(F)ccc2-n2c1nc1ccccc1c2=O,11,63*,-8,35*,-63,-1,52*,-1,Fluor interf inh=>100
CC1(C)C(=O)Nc2ccccc2N1C(=O)COC(=O)CSc1ccc(Cl)cc1,/,17,13,/,2,1,/,/,
O=C(O)CC(NNC(=O)c1ccccc1)C(=O)Nc1ccc([N+](=O)[O-])cc1 (configuration not stated),11,-16,1,4,11,-4,/,/,
CCCN(CC(=O)Nc1ccccc1C)C(=O)CCCOc1ccc(Br)cc1,/,53*,-3,/,39,1,43*,9,Fluor interf inh=>100
COc1ccc(C(=O)N2CCCCC2c2cc(C(=O)NCc3ccc(F)cc3)no2)cc1 (configuration not stated),/,/,/,/,/,2,/,/,
COc1ccccc1Nc1nnc(C)c(=O)[nH]1,11,2,-4,3,-9,-1,/,/,
CCC(C)Sc1cccc(-c2nc3cc(C)ccn3c2NC2CCCCC2)c1 (configuration not stated),/,41*,-15,/,28,1,15,-16,
CN(C)CCCN(C(=O)c1ccc(S(=O)(=O)N2CCc3ccccc3C2)cc1)c1nc2c(F)cc(F)cc2s1,/,35,-5,2,24,2,/,/,
Cc1nc2ccc(C(=O)N(C)Cc3ccccc3)cn2c1N(C)C(=O)CCc1ccccc1,/,/,/,/,/,1,/,/,
OCCCCNc1cccc2ccccc12,14,81*,-11,23,-98,-2,18,-2,
COC(=O)CSc1nc(C)cc(C(F)(F)F)c1C#N,13,7,2,12,7,0,/,/,
S=C(Nc1ccc(Cl)cc1)Nc1cccc2cnccc12,99,83*,-2,38*,-68,-8,17,-1,
COc1ccc(Br)cc1C1CC(=O)N2CN(C)CSC2=C1C#N (configuration not stated),12,42*,-3,0,-22,0,29,18,
C[C@@H]1CCCCO[C@@H](CN(C)C(=O)C2CCCCC2)[C@@H](C)CN([C@H](C)CO)C(=O)c2cc(NC(=O)NC3CCCCC3)ccc2O1,/,/,/,/,/,1,/,/,
CCN(CC)CCNC(=O)c1ccc(NC(=O)C2CC(=O)N(CCc3ccc(OC)c(OC)c3)C2)cc1 (configuration not stated),/,47*,-6,/,27,2,31,0,
O=C(Nc1ccccc1OCc1ccccc1)c1ccccc1Br,-10,11,-6,-1,4,-2,/,/,
Cc1[nH][nH]c(=O)c1C(c1ccc(O)c([N+](=O)[O-])c1)c1c(C)[nH][nH]c1=O,-8,8,-9,27,-43,-1,/,/,
COc1ccc(CNc2ccc3cn[nH]c3c2)c(OC)c1OC,14,46*,-9,33,6,-5,39,-2,
C=CCC[C@@H](Cc1ccc(F)cc1)C(=O)OC[C@H]1CCCN1C(=O)[C@@H](CC=C)CC(=O)N[C@H](CO)Cc1ccccc1,/,40*,-3,/,21,0,34,6,
NS(=O)(=O)c1ccc(NC(=O)CCC(=O)O)cc1,/,/,/,/,/,3,/,/,
O=C(CSc1ncn[nH]1)NNC(=O)c1ccccc1,/,-3,-3,2,-1,1,/,/,
CN(C)C(=O)c1ccc(NC(=O)c2sccc2-c2ccccc2)cc1,17,45*,-1,2,4,-4,31,1,
CC(C)N=c1scc(-c2ccco2)n1/N=C/c1ccc(O)c(O)c1,-9,-9,-1,27,8,2,/,/,
CCc1ccc2cccc3c2c1N=CN3C,/,87*,5,19,-46,-3,18,-4,
NC(=O)c1cccc(-c2ccnc3c2CC(C(=O)NCc2ccco2)O3)c1 (configuration not stated),/,/,/,/,/,1,/,/,
SMILES,SUMO HTRF inh,Apaf-1 inh,PAD4 inh,GSTO1 inh,UBC13 polyUb,Rin1 Abl inh,Apaf-1 inh conf2,Rh110 interf inh,others
CCN(CC)CCn1c(SCC(=O)Nc2ccc3c(c2)CCC3)nc2ccccc2c1=O,/,51*,1,/,40,0,7,8,
O=C(NCCC(=O)N1CCN(c2cccc(Cl)c2)CC1)c1ccc(Br)cc1,/,44*,4,/,27,4,36,13,
COc1ccc(-n2c(N)c(C(=O)NCc3ccco3)c3nc4ccccc4nc32)c(OC)c1,36,65*,1,37*,-35,-1,16,0,
Cc1ccc(-n2c(SCC(=O)Nc3cc(C)on3)nc3c([nH]c4ccccc43)c2=O)cc1,23,54*,2,-4,-4,1,14,-5,
CCOC(=O)c1c(NC(=O)c2cccs2)sc(C)c1CC,0,51*,5,3,12,3,13,9,
CCCC(C)(C)C(=O)N1CCC1(C)C(=O)Nc1ccc(OC)c(OC)c1 (configuration not stated),/,/,/,/,/,2,/,/,
COc1ccc(N2CCN(C(=O)c3ccc(COc4ccc5c(C)cc(=O)oc5c4)cc3)CC2)cc1,10,58*,-4,0,-7,-2,17,5,
CCCCCCCNC(=O)C1(CC2CC(c3ccc(Cl)cc3)=NO2)CCN(C(=O)Cc2ccc(F)cc2)CC1 (configuration not stated),5,17,-1,-1,-3,-1,/,/,
CCC(=O)Nc1c(S(=O)(=O)c2ccc(C)cc2)c2nc3ccccc3nc2n1C(C)c1ccccc1 (configuration not stated),-4,44*,-5,1,-6,-1,15,4,
O=C(CN1C(=O)NC(c2ccccc2)(c2ccccc2)C1=O)Nc1ccc(N2CCOCC2)cc1,/,6,6,/,6,2,/,/,
